Reference: ChEMBL document CHEMBL4177600, “Identification of novel PI3K inhibitors through a scaffold hopping strategy” (Bioorg Med Chem Lett, 2017)

How the values were obtained:
[1] = molecular target: T1, Serine/threonine-protein kinase Chk1 (Homo sapiens) (UniProt O14757); assay: Inhibition of recombinant human N-terminal GST/HIS6-tagged CHK1 (M1 to T476 residues) expressed in baculovirus infected Sf9 insect cells at 1 uM using S6 peptide as substrate by fliter binding assay relative to control
T1 sequence (whole entry): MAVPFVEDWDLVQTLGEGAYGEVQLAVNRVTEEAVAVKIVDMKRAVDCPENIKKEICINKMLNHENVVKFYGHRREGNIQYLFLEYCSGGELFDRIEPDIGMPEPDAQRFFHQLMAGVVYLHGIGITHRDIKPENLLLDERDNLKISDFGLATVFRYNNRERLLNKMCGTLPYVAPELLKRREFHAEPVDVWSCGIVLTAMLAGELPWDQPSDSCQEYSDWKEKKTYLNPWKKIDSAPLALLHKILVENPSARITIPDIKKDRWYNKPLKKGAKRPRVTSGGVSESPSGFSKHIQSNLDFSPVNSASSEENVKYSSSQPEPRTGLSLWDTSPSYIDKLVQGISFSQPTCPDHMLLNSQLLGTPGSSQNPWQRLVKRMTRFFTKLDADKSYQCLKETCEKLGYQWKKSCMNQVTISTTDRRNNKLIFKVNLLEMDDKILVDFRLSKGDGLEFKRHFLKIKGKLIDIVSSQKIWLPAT
How it was run: (§1)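 Kinase panel of 24 enzymes, each tested at 1 µM; percent inhibition reported as the average of two independent data points.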

[2] = molecular target: Serine/threonine-protein kinase Chk2 (Homo sapiens) (UniProt O96017); assay: Inhibition of CHK2 (unknown origin) at 1 uM relative to control; how it was run: as §1
[3] = molecular target: Epidermal growth factor receptor (Homo sapiens) (UniProt P00533); assay: Inhibition of recombinant human N-terminal GST/His6-tagged EGFR (H672 to A1210 residues) expressed in Sf9 insect cells at 1 uM using TRK-C-derived peptide as substrate by filter binding method relative to control; how it was run: as §1
[4] = molecular target: Focal adhesion kinase 1 (Homo sapiens) (UniProt Q05397); assay: Inhibition of human FAK at 1 uM relative to control; how it was run: as §1
[5] = molecular target: T2, Inhibitor of nuclear factor kappa-B kinase subunit beta (Homo sapiens) (UniProt O14920); assay: Inhibition of recombinant human N-terminal GST/His6-tagged IKKbeta (M1 to S756 residues) expressed in baculovirus infected Sf9 cells at 1 uM using IKBa derived peptide as substrate by filter binding method relative to control; how it was run: as §1
T2 sequence (whole entry): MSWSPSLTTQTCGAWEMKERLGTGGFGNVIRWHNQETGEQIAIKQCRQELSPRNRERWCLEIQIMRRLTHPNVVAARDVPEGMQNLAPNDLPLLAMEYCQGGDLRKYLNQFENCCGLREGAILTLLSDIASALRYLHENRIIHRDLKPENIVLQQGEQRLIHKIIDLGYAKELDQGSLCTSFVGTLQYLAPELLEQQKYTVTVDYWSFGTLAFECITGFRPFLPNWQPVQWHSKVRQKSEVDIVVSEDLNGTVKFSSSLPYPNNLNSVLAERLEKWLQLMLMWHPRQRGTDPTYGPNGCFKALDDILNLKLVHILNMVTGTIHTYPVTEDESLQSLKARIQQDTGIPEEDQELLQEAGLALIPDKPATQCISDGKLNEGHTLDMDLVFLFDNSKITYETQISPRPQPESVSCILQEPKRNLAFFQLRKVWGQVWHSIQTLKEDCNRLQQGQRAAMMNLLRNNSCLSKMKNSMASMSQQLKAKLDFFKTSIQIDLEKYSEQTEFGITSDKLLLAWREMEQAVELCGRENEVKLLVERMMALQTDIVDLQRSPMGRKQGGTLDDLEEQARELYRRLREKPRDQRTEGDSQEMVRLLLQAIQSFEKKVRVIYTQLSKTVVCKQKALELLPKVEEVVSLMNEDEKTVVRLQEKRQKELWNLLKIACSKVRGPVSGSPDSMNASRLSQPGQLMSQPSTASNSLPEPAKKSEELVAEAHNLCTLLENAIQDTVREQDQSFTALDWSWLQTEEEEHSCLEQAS

[6] = molecular target: Insulin receptor (Homo sapiens) (UniProt P06213); assay: Inhibition of recombinant human N-terminal GST-tagged INSR (G989 to S1382 residues) expressed in baculovirus infected Sf9 cells at 1 uM using Poly(Ala,Glu,Lys,Tyr)6:2:5:1 as substrate by filter binding method relative to control; how it was run: as §1
[7] = molecular target: Mast/stem cell growth factor receptor Kit (Homo sapiens) (UniProt P10721); assay: Inhibition of recombinant human N-terminal GST/His6-tagged KIT (T544 to V976 residues) expressed in Sf9 insect cells at 1 uM using TRK-C-derived peptide as substrate by filter binding method relative to control; how it was run: as §1
[8] = molecular target: Serine/threonine-protein kinase PAK 1 (Homo sapiens) (UniProt Q13153); assay: Inhibition of recombinant human N-terminal GST/His6-tagged PAK1 (M1 to H545 residues) expressed in Sf9 insect cells at 1 uM using tetra(LRRWSLG) as substrate by filter binding method relative to control
How it was run: (§2)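 Single-point screen at 1 µM in a 24-kinase panel run externally; each value is the average of two independent data points. The detailed assay conditions are given only on the provider's site.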

[9] = molecular target: T3, 3-phosphoinositide-dependent protein kinase 1 (Homo sapiens) (UniProt O15530); assay: Inhibition of recombinant human N-terminal His6-tagged PDK1 (M1 to M460 residues) expressed in Sf9 insect cells at 1 uM using LRRWSLG as substrate by filter binding method relative to control; how it was run: as §2
T3 sequence (whole entry): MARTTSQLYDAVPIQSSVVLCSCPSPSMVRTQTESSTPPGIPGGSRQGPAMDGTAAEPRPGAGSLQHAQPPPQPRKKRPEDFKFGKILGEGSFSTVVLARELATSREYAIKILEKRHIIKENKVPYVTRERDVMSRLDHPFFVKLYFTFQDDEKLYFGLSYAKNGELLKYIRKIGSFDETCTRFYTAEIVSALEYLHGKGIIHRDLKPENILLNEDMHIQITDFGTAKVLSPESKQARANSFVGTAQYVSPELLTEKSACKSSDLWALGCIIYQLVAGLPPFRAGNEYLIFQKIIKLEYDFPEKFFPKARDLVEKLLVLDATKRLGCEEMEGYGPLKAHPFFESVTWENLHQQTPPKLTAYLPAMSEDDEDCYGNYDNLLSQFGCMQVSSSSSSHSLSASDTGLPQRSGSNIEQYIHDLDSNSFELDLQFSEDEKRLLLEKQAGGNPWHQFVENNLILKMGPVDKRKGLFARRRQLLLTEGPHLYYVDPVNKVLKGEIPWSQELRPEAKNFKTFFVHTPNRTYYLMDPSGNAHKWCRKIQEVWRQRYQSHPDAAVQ

[10] = molecular target: CYP2C9 (Homo sapiens, UniProt P11712); assay: Inhibition of CYP2C9 (unknown origin) at 10 uM relative to control; type: ADME
How it was run: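 CYP1A2, 2C9, 2C19, 2D6 and 3A4 inhibition measured at 10 µM test compound in duplicate; percent inhibition reported.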

Serine/threonine-protein kinase Chk2 (Homo sapiens), sequence (O96017 whole entry, the tested form may be a part): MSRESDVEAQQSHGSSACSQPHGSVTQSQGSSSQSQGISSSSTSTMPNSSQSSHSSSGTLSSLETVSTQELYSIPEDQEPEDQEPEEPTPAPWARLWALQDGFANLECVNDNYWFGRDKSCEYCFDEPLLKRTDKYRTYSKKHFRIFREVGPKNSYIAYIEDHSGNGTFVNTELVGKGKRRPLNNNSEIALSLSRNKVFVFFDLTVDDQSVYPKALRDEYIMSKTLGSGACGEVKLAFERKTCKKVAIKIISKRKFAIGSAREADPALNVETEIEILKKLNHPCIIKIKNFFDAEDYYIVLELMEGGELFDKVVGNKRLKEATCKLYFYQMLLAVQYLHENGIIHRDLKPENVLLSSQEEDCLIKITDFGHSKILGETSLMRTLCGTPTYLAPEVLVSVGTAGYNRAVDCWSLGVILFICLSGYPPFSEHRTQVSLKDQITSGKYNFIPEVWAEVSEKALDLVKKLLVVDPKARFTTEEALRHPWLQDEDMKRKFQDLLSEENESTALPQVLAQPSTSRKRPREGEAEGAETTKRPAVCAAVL
Focal adhesion kinase 1 (Homo sapiens), sequence (Q05397 2-1052 limits assumed): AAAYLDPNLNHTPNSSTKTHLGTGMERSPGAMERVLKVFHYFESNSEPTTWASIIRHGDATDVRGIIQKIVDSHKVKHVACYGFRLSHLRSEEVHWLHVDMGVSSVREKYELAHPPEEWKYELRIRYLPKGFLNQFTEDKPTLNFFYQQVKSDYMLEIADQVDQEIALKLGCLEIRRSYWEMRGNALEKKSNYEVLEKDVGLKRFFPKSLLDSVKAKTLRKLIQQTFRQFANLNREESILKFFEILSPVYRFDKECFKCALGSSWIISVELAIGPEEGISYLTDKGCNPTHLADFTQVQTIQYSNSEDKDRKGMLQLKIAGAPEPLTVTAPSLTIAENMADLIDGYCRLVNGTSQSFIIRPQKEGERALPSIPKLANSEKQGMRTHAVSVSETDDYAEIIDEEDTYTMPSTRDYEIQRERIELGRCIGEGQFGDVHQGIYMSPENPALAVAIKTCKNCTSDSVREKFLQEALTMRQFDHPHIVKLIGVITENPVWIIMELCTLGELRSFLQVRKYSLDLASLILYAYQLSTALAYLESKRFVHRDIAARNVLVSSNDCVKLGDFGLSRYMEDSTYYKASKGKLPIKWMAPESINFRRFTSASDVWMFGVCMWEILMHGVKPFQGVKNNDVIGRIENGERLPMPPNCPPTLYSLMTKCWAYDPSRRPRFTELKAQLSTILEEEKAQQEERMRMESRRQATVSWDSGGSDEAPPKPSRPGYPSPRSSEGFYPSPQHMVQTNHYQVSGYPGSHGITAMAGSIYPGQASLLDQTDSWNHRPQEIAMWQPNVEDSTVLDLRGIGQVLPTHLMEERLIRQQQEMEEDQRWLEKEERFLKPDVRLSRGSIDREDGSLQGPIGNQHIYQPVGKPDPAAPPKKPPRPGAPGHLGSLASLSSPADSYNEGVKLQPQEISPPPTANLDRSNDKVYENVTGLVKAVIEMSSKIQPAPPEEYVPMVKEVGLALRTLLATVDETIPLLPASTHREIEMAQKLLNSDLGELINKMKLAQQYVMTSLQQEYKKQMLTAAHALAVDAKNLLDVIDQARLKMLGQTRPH
Epidermal growth factor receptor (Homo sapiens), sequence (P00533 whole entry, the tested form may be a part): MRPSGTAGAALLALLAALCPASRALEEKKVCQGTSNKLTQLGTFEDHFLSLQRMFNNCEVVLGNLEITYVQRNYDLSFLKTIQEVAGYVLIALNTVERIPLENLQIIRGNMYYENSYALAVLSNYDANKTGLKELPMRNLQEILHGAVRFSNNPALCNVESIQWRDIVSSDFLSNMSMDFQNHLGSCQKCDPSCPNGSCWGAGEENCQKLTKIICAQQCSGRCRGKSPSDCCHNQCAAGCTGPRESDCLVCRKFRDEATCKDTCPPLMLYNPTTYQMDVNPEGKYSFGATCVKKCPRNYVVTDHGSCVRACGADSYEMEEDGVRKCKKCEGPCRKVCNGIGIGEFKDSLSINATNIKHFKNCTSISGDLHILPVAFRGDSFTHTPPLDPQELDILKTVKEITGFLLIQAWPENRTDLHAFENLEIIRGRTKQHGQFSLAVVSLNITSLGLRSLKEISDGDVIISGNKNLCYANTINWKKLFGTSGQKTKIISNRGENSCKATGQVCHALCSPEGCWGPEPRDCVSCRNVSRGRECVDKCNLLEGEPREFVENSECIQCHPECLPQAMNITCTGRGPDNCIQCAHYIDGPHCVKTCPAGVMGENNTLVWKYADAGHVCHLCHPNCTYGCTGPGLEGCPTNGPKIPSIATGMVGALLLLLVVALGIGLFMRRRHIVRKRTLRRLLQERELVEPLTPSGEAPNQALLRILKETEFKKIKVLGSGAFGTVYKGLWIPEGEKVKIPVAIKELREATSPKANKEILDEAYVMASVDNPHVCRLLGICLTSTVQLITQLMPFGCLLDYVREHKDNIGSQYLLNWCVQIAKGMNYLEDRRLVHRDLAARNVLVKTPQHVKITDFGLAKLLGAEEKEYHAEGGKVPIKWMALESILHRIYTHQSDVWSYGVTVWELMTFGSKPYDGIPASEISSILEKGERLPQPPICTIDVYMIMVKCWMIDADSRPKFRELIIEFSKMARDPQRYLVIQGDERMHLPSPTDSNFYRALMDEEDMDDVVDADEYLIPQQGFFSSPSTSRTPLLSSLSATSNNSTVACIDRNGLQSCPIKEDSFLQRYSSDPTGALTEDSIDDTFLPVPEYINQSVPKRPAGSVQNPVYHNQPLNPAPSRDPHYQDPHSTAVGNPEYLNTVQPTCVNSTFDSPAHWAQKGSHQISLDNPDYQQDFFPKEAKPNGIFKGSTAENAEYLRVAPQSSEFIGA
Insulin receptor (Homo sapiens), sequence (P06213 28-758 limits assumed): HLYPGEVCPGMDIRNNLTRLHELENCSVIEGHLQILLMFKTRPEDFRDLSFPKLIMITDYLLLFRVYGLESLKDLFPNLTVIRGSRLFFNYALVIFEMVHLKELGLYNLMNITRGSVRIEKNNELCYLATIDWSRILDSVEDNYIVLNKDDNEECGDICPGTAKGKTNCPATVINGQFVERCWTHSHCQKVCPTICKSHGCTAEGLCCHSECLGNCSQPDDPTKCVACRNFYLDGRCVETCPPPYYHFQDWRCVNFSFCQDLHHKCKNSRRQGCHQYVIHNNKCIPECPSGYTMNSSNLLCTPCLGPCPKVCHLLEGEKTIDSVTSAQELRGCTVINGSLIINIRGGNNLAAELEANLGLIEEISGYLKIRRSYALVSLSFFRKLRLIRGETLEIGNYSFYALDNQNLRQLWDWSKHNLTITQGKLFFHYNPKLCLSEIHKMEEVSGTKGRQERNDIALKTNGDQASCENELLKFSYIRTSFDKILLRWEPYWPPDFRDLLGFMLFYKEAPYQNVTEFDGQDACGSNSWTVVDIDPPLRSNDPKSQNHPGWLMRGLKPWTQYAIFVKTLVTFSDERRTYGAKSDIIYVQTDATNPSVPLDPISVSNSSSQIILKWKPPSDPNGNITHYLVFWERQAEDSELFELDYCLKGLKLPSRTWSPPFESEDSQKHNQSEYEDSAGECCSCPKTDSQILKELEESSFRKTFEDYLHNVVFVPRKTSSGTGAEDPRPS
Insulin receptor (Homo sapiens), sequence (P06213 763-1382 limits assumed): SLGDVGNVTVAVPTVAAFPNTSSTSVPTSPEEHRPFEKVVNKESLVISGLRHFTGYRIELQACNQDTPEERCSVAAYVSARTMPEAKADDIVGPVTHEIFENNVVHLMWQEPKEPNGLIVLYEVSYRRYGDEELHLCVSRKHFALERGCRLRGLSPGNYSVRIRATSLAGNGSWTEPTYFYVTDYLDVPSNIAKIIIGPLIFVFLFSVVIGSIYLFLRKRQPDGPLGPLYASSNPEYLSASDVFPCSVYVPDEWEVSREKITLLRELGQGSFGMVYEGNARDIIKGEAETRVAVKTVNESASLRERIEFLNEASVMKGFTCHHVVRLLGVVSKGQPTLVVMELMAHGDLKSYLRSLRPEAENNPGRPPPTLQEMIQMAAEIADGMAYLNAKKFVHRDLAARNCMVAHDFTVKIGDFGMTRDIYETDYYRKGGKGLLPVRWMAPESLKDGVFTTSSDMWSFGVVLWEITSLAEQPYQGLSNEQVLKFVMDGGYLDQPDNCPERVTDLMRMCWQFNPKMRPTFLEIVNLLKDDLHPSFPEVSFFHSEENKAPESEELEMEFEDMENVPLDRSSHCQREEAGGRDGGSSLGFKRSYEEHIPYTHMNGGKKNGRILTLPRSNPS
Serine/threonine-protein kinase PAK 1 (Homo sapiens), sequence (Q13153 whole entry, the tested form may be a part): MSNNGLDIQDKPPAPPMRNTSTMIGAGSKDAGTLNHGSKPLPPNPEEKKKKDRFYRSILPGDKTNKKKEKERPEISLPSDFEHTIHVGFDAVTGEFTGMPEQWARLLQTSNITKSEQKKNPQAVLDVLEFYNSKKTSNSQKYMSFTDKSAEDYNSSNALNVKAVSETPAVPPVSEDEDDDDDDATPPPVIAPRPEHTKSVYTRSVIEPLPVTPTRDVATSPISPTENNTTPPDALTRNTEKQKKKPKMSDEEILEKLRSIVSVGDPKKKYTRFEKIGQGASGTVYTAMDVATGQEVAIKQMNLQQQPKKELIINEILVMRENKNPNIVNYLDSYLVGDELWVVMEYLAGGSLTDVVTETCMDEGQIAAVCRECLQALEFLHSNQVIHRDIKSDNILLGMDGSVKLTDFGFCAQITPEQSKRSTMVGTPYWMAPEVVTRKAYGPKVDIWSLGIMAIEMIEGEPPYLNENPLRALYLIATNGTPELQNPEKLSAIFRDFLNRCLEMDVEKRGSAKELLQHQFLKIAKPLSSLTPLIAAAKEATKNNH

CS(=O)(=O)N1CCN(Cc2cn3nc(-c4cnc(N)nc4)nc(N4CCOCC4)c3n2)CC1
< 25%: inhibition [1] | inhibition [2] | inhibition [3] | inhibition [4] | inhibition [5] | inhibition [6] | inhibition [7] | inhibition [8] | inhibition [9] | inhibition at 10 µM [10]

CS(=O)(=O)N1CCN(Cc2nc3c(N4CCOCC4)nc(-c4cnc(N)nc4)cn3n2)CC1
< 25%: inhibition [1] | inhibition [2] | inhibition [3] | inhibition [4] | inhibition [5] | inhibition [6] | inhibition [7] | inhibition [8] | inhibition [9] | inhibition at 10 µM [10]

CS(=O)(=O)N1CCN(Cc2nc3c(N4CCOCC4)nc(-c4cnc(N)nc4)c(Cl)n3n2)CC1
< 25%: inhibition [1] | inhibition [2] | inhibition [3] | inhibition [4] | inhibition [5] | inhibition [6] | inhibition [7] | inhibition [8] | inhibition [9] | inhibition at 10 µM [10]

CS(=O)(=O)N1CCN(Cc2cc3c(N4CCOCC4)nc(-c4cnc(N)nc4)cn3n2)CC1
< 25%: inhibition [1] | inhibition [2] | inhibition [3] | inhibition [4] | inhibition [5] | inhibition [6] | inhibition [7] | inhibition [8] | inhibition [9] | inhibition at 10 µM [10]
